In general, apparent Kd refers to a dissociation constant that holds for the conditions of the assay.

The subject of the data set is MS2 coat protein. The data set can be described thus: apparent Kd, MS2 coat protein; higher = weaker binding; RNA-MaP array; FMN 200 µM where present. In short, it runs like this:
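Stalled E. coli RNA polymerase transcribed each design on Illumina sequencing-chip clusters. The clusters were titrated with SNAP-549-labelled MS2 coat protein, starting at 0.7 or 1.5 nM and doubling up to 3 µM, first without ligand and then with constant ligand, in 100 mM Tris-HCl pH 7.5, 80 mM KCl, 4 mM MgCl2, BSA, DTT, yeast tRNA and Tween-20. Green signal was normalised to red-channel RNA signal and to the control-cluster median Fmax. The apparent Kd is the median of filtered binding-curve fits made for each cluster.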

Setting [1] is: designed as: OFF switch for flavin mononucleotide, no ligand.
The mark [2] stands for this setting: ligand present: flavin mononucleotide, designed as: OFF switch for flavin mononucleotide.
Setting [3] is: designed as: ON switch for flavin mononucleotide, no ligand.
Setting [4] is: ligand present: flavin mononucleotide, designed as: ON switch for flavin mononucleotide.

Take “AAACAUGUCCGAGGAUAUCUGAGAUCAUUUUCAAGAGAAGGCGGACAUGAGGAUCACCCAUGUCUCUCCUCAUCAACUCUAAAU”: the “apparent Kd” value runs as follows: under setting [1], 5.99 nM; under setting [2], 36.9 nM.
Consider “UUUUAACAUGAGGAUCACCCAUGUGAGGAUAUCGAAAUUUAUAUUUAUAUUAAUUAAUCGAGAAGGCACAUUUU”, for which the “apparent Kd” value reads like this: under setting [1], 151 nM; under setting [2], 156 nM.
Consider “ACGAAGAUACAGAAGGGUAAAUUAGUUAAUUAUAAUUUGGUUAUGCACUACAGGAUAUGUUAUACAUGAGGAUCACCCAUGUUC”, for which the “apparent Kd” value turned out to be 18.2 nM under setting [3] and 13.7 nM under setting [4].
Take “GUUAACACAUGAGGAUAUGCUCGCAUUUCAAGAGCAGAAGGUAUGUCUAUAGACAUGAGGAUCACCCAUGUAUUUAUCAUUGAA”: the “apparent Kd” value amounted to 274 nM under setting [3] and 52.6 nM under setting [4].
“AGUGUGUGGCAGGAUAUGCGAUUUGUCGGUGUUGCAGAAGGGUCUACAUGAGGAUCACCCAUGUGUGCGGUUGA”: the “apparent Kd” value is 184 nM under setting [1] and 309 nM under setting [2].
In the case of “UUAGGAUGUGAAGGAUAUGCCGAGUUAAGCCCAGCAGAAGGUUACAUACCUUUUGAUACAUGAGGAUCACCCAUGUUCUAAGAU”, the “apparent Kd” value is 41.6 nM under setting [3] and 28.3 nM under setting [4].
Regarding “UCGUGAGGGACAGGAUAUGGACAUGAGGAUCACCCAUGUACAUGGGAAUAUAUACUGAAUUUAUACUAGAAGGGUUACAUAAAU”, the “apparent Kd” value by setting is: under setting [1], 21.6 nM; under setting [2], 16.1 nM.
In the case of “AUGGGUUAAGGAGGAUAUAGAGGGAGAAGUAAACAUGAGGAUCACCCAUGUAUUUAAUUAGUUUACUAGAAGGCUUGUGAUUGU”, the “apparent Kd” value is, setting by setting: under setting [3], 33.6 nM; under setting [4], 41.5 nM.
Take “AACAGUAUAGGAUAUACAUGAGGAUCACCCAUGUGAGAAUUAAGUGGCGUACCACUAAGUAGAAGGAUACUGGA”: the “apparent Kd” value is, setting by setting: under setting [1], 50.8 nM; under setting [2], 222 nM.
On to “UUAUUAUGUGUAGGAUAUGCAUAUUAUUAUUAUGCAGAAGGACAUGAGGAUCACCCAUGUAUAUUAUUAAUAUAUAUUAUAUAU”, for which the “apparent Kd” value is 13.9 nM under setting [1] and 15.7 nM under setting [2].
“CAUAUCGUACGAGGAUAUAUGAGUCCUACAUGAGGAUCACCCAUGUAGGUGAUCUAACGAGAUUAGUAGAAGGCGUACGAUAUG”: the “apparent Kd” value came to 14.1 nM under setting [3] and 7.85 nM under setting [4].
For the sequence “CGUAGGAUCCAGAAGGCAUGAACAUGAGGAUCACCCAUGUCAAAAUACAUGAGGAUAUGGAUCCUACGAAAAGUGCGAAAGCAC”, the “apparent Kd” value is, setting by setting: under setting [3], 5.11 nM; under setting [4], 4.38 nM.
Take “AAUGAGACCGCAGGAUAUCCACAUGAGGAUCACCCAUGUUCUCAGAUCAGAAGCACGAUCUGCGAGGAGAAGGGCGACCUCAUA”: the “apparent Kd” value by setting is: under setting [3], 563 nM; under setting [4], 37.6 nM.
The like results for “GCACAUGAGGAUCACCCAUGUCGGGAGGAUAUCUAGGCUGGGCGAUGCUAGGGCGGCCUUUGCUUAGAGAAGGCCCAUAAAAUC” were, in that order, 69.1 nM and 32.4 nM.
Take “CAGGUAGACUGAGGAUAUACACUAAACAGCUAGUCUAUCUAGCUGAUCACAUGAGGAUCACCCAUGUAGAAGGCAGUCUGCCUG”: the “apparent Kd” value worked out at 19.6 nM under setting [1] and 56.5 nM under setting [2].
In the case of “UUCGUGGCAUCUCGCGCAUGUCCACAUGAGGAUCACCCAUGUCAGGAUAUACGGAAUGUCGUUCCGUAGAAGGGACAAGGGCUG”, the “apparent Kd” value runs as follows: under setting [1], 139 nM; under setting [2], 112 nM.
The like results for “ACCAUUUACUAAUUAUCUAUACAUGAGGAUCACCCAUGUUAUGAGGAUAUCAUCGUGAAACACGAUGAGAAGGUAUAGCAUUCG” were, in that order, 18.1 nM and 22.1 nM.
The matching figures for “GUGUGCUGAGGAUAUACACAGGAAUAGAAGAUAAGAUAAUCACAUGAGGAUCACCCAUGUAGAAGGCAGAGUGU”: 15.2 nM and 17.3 nM.
With “UCGCGAUGAGGAUAUACAUAGAAAUAGAUUCAUGUAAAACUACAUGAGGAUCACCCAUGUAGAAGGCAUUGCGU”, the “apparent Kd” value by setting is: under setting [1], 23 nM; under setting [2], 128 nM.
In the case of “AUUAAUUAAUUAAUACAUGAGGAUCACCCAUGUAAUAAGAUCAAGGAUAUCAGCUCGUUUAGAGCUGAGAAGGUGAUCACAUGU”, the “apparent Kd” value under setting [3] turned out to be 617 nM and the “apparent Kd” value under setting [4] came to 214 nM.
The matching figures for “UGGUACUAGGGAGGAUAUGGGAAGAUACAUGAGGAUCACCCAUGUUUAAGAAUGCCGAGAGGCAACUAGAAGGCCCAAGUACCU”: 425 nM and 18.6 nM.
Take “CGUUGGUCAGGAUAUGGUGGGCUGGUGAGAGGGCCGGGUGGCUAGAAGGGACAUGAGGAUCACCCAUGUACGGC”: the “apparent Kd” value under setting [1] is 40.4 nM and the “apparent Kd” value under setting [2] is 28.2 nM.
“CAGAGACAAGCAGGAUAUCGACACAUGAGGAUCACCCAUGUUCGUAGGAACCUGGGUCAAGUCUGCGAGAAGGGCUCGUCAGUA”: the “apparent Kd” value under setting [1] turned out to be 151 nM and the “apparent Kd” value under setting [2] is 159 nM.
In the case of “CCAUAAAAGAUCCAAAAUUACAACAUGAGGAUCACCCAUGUGCAGGAUAUCGUGACAGUGAAGUACGAGAAGGGCAGACACUGC”, the “apparent Kd” value turned out to be 197 nM under setting [1] and 208 nM under setting [2].
The like results for “UAGAACCUAGGAUAUACUUGGACCACUAAUGCACAGAUAUAACAUGAGGAUCACCCAUGUAGAAGGAGGAGUAA” were, in that order, 40.4 nM and 32.4 nM.
The matching figures for “AUAAUGUAAGGAUAUCAGUCGACUAGCUGCGGCUAGUCGACUGAGAAGGUACAUGAGGAUCACCCAUGUGUUUC”: 40.9 nM and 183 nM.
For the sequence “UUGGACGUCGUAGGAUAUGUAGGAUAUUCCCACAUGAGGAUCACCCAUGUUGACAUGGAAGAAGGACAGAAGGACGAUGUCCAU”, the “apparent Kd” value is, setting by setting: under setting [3], 4.05 nM; under setting [4], 3.47 nM.
On to “UUCUUACGAGGAUAUCGAUGGUGGAACAUGAGGAUCACCCAUGUAUGAGAUAUUGUAUUUCGAGAAGGCGUUCAGU”, for which the “apparent Kd” value is, setting by setting: under setting [1], 55.2 nM; under setting [2], 36.2 nM.
The matching figures for “GUCCUACAUGAGGAUCACCCAUGUAAGGAUAUGCUAGCGGUCGGAAGACUGACUGCUAGCAGAAGGUACAUGAU”: 15 nM and 24.5 nM.
With “GCCAUCGCAUGAGGAUAUGCUCCGGUUUCCGGAGCAGAAGGCAUGUAAUAAGACAUGAGGAUCACCCAUGUAGUUAAGAUGGCA”, the “apparent Kd” value by setting is: under setting [3], 7.11 nM; under setting [4], 5.55 nM.
As to “UCGGGCGUAGGAUAUGCUAUCACGGACAUGAGGAUCACCCAUGUCAGAUGUCCGGGCGAGGCAGAAGGGCGGUUUU”, the “apparent Kd” value is, setting by setting: under setting [1], 74.1 nM; under setting [2], 120 nM.
As for “GCUGGGUAGGCAGGAUAUCCUCGCGCAAACACAUGAGGAUCACCCAUGUACACAAAACGUGAUAUGGAGAAGGGCCGACCCACA”, the “apparent Kd” value came to 22.4 nM under setting [3] and 5.72 nM under setting [4].
In the case of “CUAUAUAAUACCUCAUGUACAUGAGGAUCACCCAUGUUAACUAAGGAUAUAUUUAUAUUAAUAAAGUAGAAGGUAGUACUAUUU”, the “apparent Kd” value under setting [1] stood at 23.4 nM and the “apparent Kd” value under setting [2] was found to be 18.8 nM.
Regarding “AAAACAUGAGGAUCACCCAUGUUUAGAUCGGUCGAUAGAAGUGAGGAUAUACUAAGUUAAGGCUGGUAGAAGGCACUGGGUACA”, the “apparent Kd” value stood at 26.9 nM under setting [3] and 27.5 nM under setting [4].
In the case of “UUUGUAAUGUCAGGAUAUAUAAUAAGUCAUACAGUAGAAGGGAUAAUAAUACUCAUGUACAUGAGGAUCACCCAUGUUAAAUAU”, the “apparent Kd” value runs as follows: under setting [3], 98.8 nM; under setting [4], 52.4 nM.
With “UUGUUAGGGAGAGGAUAUUGACAUGAGGAUCACCCAUGUAUUUGGGAGUGUUUACUGAAUUCUCACGAGAAGGCUUACGAAUUU”, the “apparent Kd” value is, setting by setting: under setting [1], 550 nM; under setting [2], 471 nM.
For “AAUGGGCACCAGAAGGACAUGAGGAUCACCCAUGUAGGAUAUGGGCGUUGAAGAUGUCUGAACGAGUUGCUGGAAGGAUAUGGG”, the “apparent Kd” value is, setting by setting: under setting [3], 305 nM; under setting [4], 41 nM.
As for “GCAUGCUAUGUCAGGAUAUACCUGUGGAUACAUAGGUAGAAGGGACAUGAGGAUCACCCAUGUCCUAAUCAUGC”, the “apparent Kd” value was determined as 12.8 nM under setting [1] and 14.9 nM under setting [2].
Consider “AAGAAACAUGAGGAUCACCCAUGUGAGGAUAUACGAUGCUAAGCGUAAGCUUAGUAUCGUAGAAGGCACAAAGG”, for which the “apparent Kd” value runs as follows: under setting [1], 131 nM; under setting [2], 311 nM.
The like results for “CUGAUGUUAGGAUAUCAGGCCGUGCGCGAAGGCGGGCAGCAUGAGAAGGAACAUGAGGAUCACCCAUGUGACGA” were, in that order, 27.2 nM and 67.8 nM.
On to “UGUCGGAGCAGAGGAUAUUACAUGAGGAUCACCCAUGUAUGAACAAAUAGCUGGAAACAGCAAUGUAAGAAGGCUGCUCCGACA”, for which the “apparent Kd” value by setting is: under setting [1], 5.82 nM; under setting [2], 7.45 nM.
The like results for “AUUAUAUAGAGAGGAUAUAGAAUAUUAUUUUAACAUGAGGAUCACCCAUGUAACCUUAUGUGUAGCUAGAAGGCUCAUUUAUUA” were, in that order, 42.2 nM and 74.2 nM.
Take “AGAAACUACGAGAAGGACAUAUAAUUCUUCAGAUACAUGAGGAUCACCCAUGUAGGAUAUCGUAGUUUCAGGAUCGUGAGAUCA”: the “apparent Kd” value came out at 5.95 nM under setting [1] and 10.3 nM under setting [2].
Regarding “GUAGCAAUCGGAGGAUAUUCAUUAAACAUGAGGAUCACCCAUGUUAAUUUGGGAGAAGGCCGAUUGCUACAAGAGCGAAAGCUC”, the “apparent Kd” value is, setting by setting: under setting [3], 7.23 nM; under setting [4], 4.66 nM.
Take “GGUUGGCGAGGAUAUACAUGAGGAUCACCCAUGUGGUCCUAAAAAAAAAUAAACCUUUGUAGAAGGCGCGGGUC”: the “apparent Kd” value worked out at 258 nM under setting [1] and 290 nM under setting [2].
Take “UAUCAAUUUAUGGGAUUAGAUUAUGAGGAUAUCAUUUUUUUAUACAUGAGGAUCACCCAUGUUUCUGAGAAGGCAUAAUUAAUA”: the “apparent Kd” value runs as follows: under setting [3], 16.9 nM; under setting [4], 6.29 nM.
On to “GCGUGGAAUACAGGAUAUGUUGUACAAUAAUCUUUGAGGCAUUGAGAUUAUACAGAAGGGUAAACAUGAGGAUCACCCAUGUAA”, for which the “apparent Kd” value under setting [1] came to 31 nM and the “apparent Kd” value under setting [2] is 25.1 nM.
The like results for “GAUCCGUGGCUUUCGCUUUGUUCACAUGAGGAUCACCCAUGUAGAAGGUAGCGGUUGAAUUUCGCUGAGGAUAUACAUAGGUGC” were, in that order, 13.4 nM and 24.3 nM.

The values are drawn from the EternaBench riboswitch data.
